Assays:
Assay type in all cases: ADME; call rule not given here
Cytochrome P450 2E1 [1] = target: T1, Cytochrome P450 2E1 (Homo sapiens, UniProt P05181); assay: Inhibition of human CYP2E1 expressed in Escherichia coli MV1304 assessed as reduction in 7-EFC O-de-ethylation activity at 10 uM after 10 mins in presence of reductase by spectrofluorometry
Outline: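 Reconstituted CYP2E1/reductase (1 µM each, 100 µg/ml DLPC, catalase, 50 mM K phosphate pH 7.4) incubated 10 min at 30°C with PIC at 0- to 100-fold molar excess; PIC in acetonitrile, 1% final. Aliquots diluted into secondary mix (0.1 mM 7-EFC, 0.2 mM NADPH, BSA) for 10 min; 7-HFC read at ex 410/em 510 nm. Three experiments in duplicate.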

Cytochrome P450 2E1 [2] = target: T1, Cytochrome P450 2E1; assay: Retention time assessed as human CYP2E1-mediated compound formation using 50 uM phenethylisothiocyanate in presence of reductase and NADPH after 30 mins by LC-MS/MS method; details: recombinant enzyme, 0.5 h
Outline: (§1)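 CYP2E1 (1 µM) and reductase (1 µM) reconstituted with lipid (100 µg/ml) and preincubated with 2 mM GSH. PEITC (final 50 µM) and NADPH (final 1.2 mM) then added, 30 min at 30°C; controls ran without NADPH. Products were taken up by C18 solid-phase extraction and analysed by positive-ion ESI LC-MS/MS, one full scan plus two data-dependent scans.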

Cytochrome P450 2E1 [3] = target: T1, Cytochrome P450 2E1; assay: Drug level assessed as human CYP2E1-mediated compound formation using 50 uM phenethylisothiocyanate in presence of reductase and NADPH after 30 mins by LC-MS/MS method; details: recombinant enzyme, 0.5 h
Outline: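 Recombinant human CYP2E1 (1 µM) with reductase (1 µM) reconstituted in DLPC (100 µg/ml), preincubated with 2 mM GSH. PEITC added to a final 50 µM with NADPH at a final 1.2 mM, then incubated 30 min at 30°C. Controls lacked NADPH. Metabolites and GSH conjugates recovered by C18 solid-phase extraction and analysed by positive-ion ESI LC-MS/MS.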

Cytochrome P450 2E1 [4] = target: T1, Cytochrome P450 2E1; assay: Inhibition of human CYP2E1 expressed in Escherichia coli MV1304 assessed as reduction in 7-EFC O-de-ethylation activity in absence of cytochrome b5 by spectrofluorometry
Outline: (§2)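 Primary mix: 1 µM CYP2E1, 1 µM reductase, 100 µg/ml DLPC and catalase in 50 mM K phosphate pH 7.4, with PEITC 0–50 µM (methanol 1% final). Started with 1.2 mM NADPH at 30°C and sampled at 0–5 min. Aliquots assayed for 10 min with 0.1 mM 7-EFC and 0.2 mM NADPH; fluorescence read at ex 410/em 510 nm. Inactivation kinetics from a double-reciprocal plot. Six experiments in duplicate.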

CYP2E1 [5] = target: T2, CYP2E1 (Homo sapiens, UniProt P05181); assay: Inactivation of human CYP2E1 expressed in Escherichia coli MV1304 assessed as remaining enzyme activity at 25 uM in presence of 1.2 mM NADPH after dialysis in presence of fresh reductase by 7-EFC O-de-ethylation activity detection based spectrofluorometry; details: probe 7-EFC (O-de-ethylation), read-out: Activity
Outline: (§3)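 CYP2E1 and reductase (1 µM each) reconstituted with DLPC (100 µg/ml) plus catalase in 50 mM K phosphate pH 7.4. Incubated 10 min at 30°C with 25 µM PEITC ± 1.2 mM NADPH; control had neither. Then dialysed overnight at 4°C against phosphate buffer with 20% glycerol and 0.1 mM EDTA. Read-outs: P450 by reduced CO difference spectrum (ε450 91 mM⁻¹cm⁻¹), heme by HPLC, and 7-EFC O-de-ethylation after re-adding lipid (50 µg/ml) ± fresh reductase (1 µM). Two experiments in duplicate.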

Cytochrome P450 2E1 [6] = target: T1, Cytochrome P450 2E1; assay: Covalent binding to human CYP2E1 expressed in Escherichia coli MV1304 assessed as protein-adduct formation at 25 uM after 10 mins by ESI LC-MS/MS method
Outline: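 CYP2E1 (1 µM) reconstituted with lipid only (100 µg/ml), no reductase, incubated 10 min at 30°C; control received methanol. Samples (50 µl) analysed by ESI LC-MS/MS on a C18 reverse-phase column equilibrated with 35% acetonitrile/0.1% TFA. Protein envelopes deconvoluted to give the intact protein mass. Mean of two injections.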

Cytochrome P450 2E1 [7] = target: T1, Cytochrome P450 2E1; assay: (§4) Inhibition of human CYP2E1 expressed in Escherichia coli MV1304 assessed as reduction in 7-EFC O-de-ethylation activity by spectrofluorometry based double reciprocal plot
Outline: (§5)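 Reconstituted CYP2E1 (1 µM) with reductase (1 µM), 100 µg/ml DLPC and catalase, in 50 mM KPi pH 7.4. PEITC 0–50 µM was added (1% methanol final) and the reaction started with 1.2 mM NADPH at 30°C. Aliquots taken at 0–5 min were assayed for 10 min with 0.1 mM 7-EFC and 0.2 mM NADPH; 7-HFC fluorescence was read. Inactivation rates were analysed by double-reciprocal plot. Six experiments, each in duplicate.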

CYP2E1 [8] = target: T2, CYP2E1; assay: as §4; details: human, probe 7-EFC (O-de-ethylation); outline: as §5
Cytochrome P450 2E1 [9] = target: T1, Cytochrome P450 2E1; assay: Drug metabolism assessed as human CYP2E1-mediated phenethylamine formation at 50 uM in presence of reductase and NADPH after 30 mins by LC-MS/MS method; details: recombinant enzyme, 0.5 h; outline: as §1
CYP2E1 [10] = target: T2, CYP2E1; assay: Inactivation of human CYP2E1 expressed in Escherichia coli MV1304 assessed as remaining enzyme activity at 25 uM after dialysis by 7-EFC O-de-ethylation activity detection based spectrofluorometry; details: probe 7-EFC (O-de-ethylation), read-out: Activity; outline: as §3
Cytochrome P450 2E1 [11] = target: T1, Cytochrome P450 2E1; assay: Inhibition of human CYP2E1 expressed in Escherichia coli MV1304 assessed as reduction in 7-EFC O-de-ethylation activity at 50 uM added 1 min before NADPH addition in presence of 1 mM GSH by spectrofluorometry; details: TDE = time-dependent effect
Outline: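 Reconstituted CYP2E1/reductase (1 µM each, DLPC, catalase, pH 7.4 phosphate). Arms: 1.2 mM NADPH alone, with 50 µM PEITC, or with 50 µM PEITC plus 1 mM GSH. PEITC added 1 min before NADPH; incubation at 30°C. Residual 7-EFC O-de-ethylation measured at 0, 2, 4, 6 and 12 min by 7-HFC fluorescence.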

Cytochrome P450 2E1 [12] = target: T1, Cytochrome P450 2E1; assay: Inactivation of human CYP2E1 expressed in Escherichia coli MV1304 assessed as remaining heme level at 25 uM in presence of 1.2 mM NADPH after dialysis by HPLC method; outline: as §3
Cytochrome P450 2E1 [13] = target: T1, Cytochrome P450 2E1; assay: Inactivation of human CYP2E1 expressed in Escherichia coli MV1304 assessed as remaining P450 level at 25 uM after dialysis by CO difference spectral method; outline: as §3
CYP2E1 [14] = target: T2, CYP2E1; assay: Inactivation of human CYP2E1 expressed in Escherichia coli MV1304 assessed as remaining enzyme activity at 25 uM in presence of 1.2 mM NADPH after dialysis by 7-EFC O-de-ethylation activity detection based spectrofluorometry; details: probe 7-EFC (O-de-ethylation), read-out: Activity; outline: as §3
Cytochrome P450 2E1 [15] = target: T1, Cytochrome P450 2E1; assay: Drug metabolism assessed as human CYP2E1-mediated phenethylamine formation at 50 uM in presence of reductase and absence of NADPH after 30 mins by LC-MS/MS method; details: recombinant enzyme, 0.5 h; outline: as §1
Cytochrome P450 2E1 [16] = target: T1, Cytochrome P450 2E1; assay: Inhibition of human CYP2E1 expressed in Escherichia coli MV1304 assessed as reduction in 7-EFC O-de-ethylation activity by spectrofluorometry; outline: as §2
Cytochrome P450 2E1 [17] = target: T1, Cytochrome P450 2E1; assay: Inactivation of human CYP2E1 expressed in Escherichia coli MV1304 assessed as remaining P450 level at 25 uM in presence of 1.2 mM NADPH after dialysis by CO difference spectral method; outline: as §3
Cytochrome P450 2E1 [18] = target: T1, Cytochrome P450 2E1; assay: Inhibition of human CYP2E1 expressed in Escherichia coli MV1304 assessed as partition ratio for enzyme inactivation
Outline: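 Reconstituted CYP2E1 (1 µM) with reductase (1 µM), 100 µg/ml DLPC and catalase, in 50 mM KPi pH 7.4. Incubated with increasing PEITC plus 1.2 mM NADPH for 10 min at 30°C until inactivation was complete. Residual 7-EFC O-de-ethylation was read by fluorescence (ex 410/em 510 nm). Percent activity remaining was plotted against PEITC:P450 molar ratio. The turnover number (r+1) was taken from the intercept of the regression lines. Mean of three experiments.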

CYP2E1 [19] = target: T2, CYP2E1; assay: Inactivation of human CYP2E1 expressed in Escherichia coli MV1304 assessed as remaining enzyme activity at 25 uM after dialysis in presence of fresh reductase by 7-EFC O-de-ethylation activity detection based spectrofluorometry; details: probe 7-EFC (O-de-ethylation), read-out: Activity; outline: as §3
Cytochrome P450 2E1 [20] = target: T1, Cytochrome P450 2E1; assay: Inactivation of human CYP2E1 expressed in Escherichia coli MV1304 assessed as remaining heme level at 25 uM after dialysis by HPLC method; outline: as §3
Liver microsome = assay: Drug level in human liver microsomes treated with 50 uM phenethylisothiocyanate after 30 mins by ESI LC-MS/MS method; details: 0.5 h
Outline: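 Human liver microsomes (0.5 mg protein/ml) in 50 mM potassium phosphate pH 7.4, preincubated 5 min with 2 mM GSH. PEITC added to a final 50 µM with NADPH at a final 1.2 mM, then incubated 30 min at 37°C. Controls lacked NADPH. GSH conjugate recovered by C18 solid-phase extraction and analysed by positive-ion LC-MS/MS.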

T1 sequence (P05181 whole entry): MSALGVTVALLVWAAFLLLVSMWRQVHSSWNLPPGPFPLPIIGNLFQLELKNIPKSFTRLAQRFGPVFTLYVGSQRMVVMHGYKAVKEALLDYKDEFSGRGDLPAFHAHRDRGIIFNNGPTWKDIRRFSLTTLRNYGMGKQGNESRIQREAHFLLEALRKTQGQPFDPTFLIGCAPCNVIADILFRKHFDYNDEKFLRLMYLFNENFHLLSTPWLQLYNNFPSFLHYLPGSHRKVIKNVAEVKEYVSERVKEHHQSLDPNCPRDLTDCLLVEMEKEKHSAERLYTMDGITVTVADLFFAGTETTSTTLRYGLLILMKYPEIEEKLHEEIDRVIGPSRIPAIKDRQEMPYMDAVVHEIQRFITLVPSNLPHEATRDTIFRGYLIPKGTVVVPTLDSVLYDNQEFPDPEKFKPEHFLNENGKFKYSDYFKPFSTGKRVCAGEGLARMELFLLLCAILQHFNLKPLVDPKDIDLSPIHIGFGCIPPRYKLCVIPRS
T2 sequence (P05181 whole entry): as above

O=C=NCCc1ccccc1 [PHENETHYL ISOCYANATE]
inhibition (INH) (Cytochrome P450 2E1 [1]): Not Active

N[C@@H](CCC(=O)N[C@@H](CSC(=S)NCCc1ccccc1)C(=O)NCC(=O)O)C(=O)O
Retention_time (Cytochrome P450 2E1 [2]): 16.7 min | Drug metabolism (Cytochrome P450 2E1 [3]): metabolite_detected

S=C=NCCc1ccccc1 [PHENETHYLISOTHIOCYANATE]
inhibition (INH) (Cytochrome P450 2E1 [4]): Active | activity at 25 µM (CYP2E1 [5]): 26% | Activity (Cytochrome P450 2E1 [6]): Not Active | Ki (Cytochrome P450 2E1 [7]): 11 µM | kinact (CYP2E1 [8]): 0.00383 s⁻¹ | Drug metabolism (Cytochrome P450 2E1 [9]): metabolite_detected | activity at 25 µM (CYP2E1 [10]): 82% | inhibition (INH) (Cytochrome P450 2E1 [11]): tde | Activity (Cytochrome P450 2E1 [12]): 64% | Activity (Cytochrome P450 2E1 [13]): 93% | activity at 25 µM (CYP2E1 [14]): 27% | Drug metabolism (Cytochrome P450 2E1 [15]): metabolite_not_detected | inhibition (INH) (Cytochrome P450 2E1 [16]): Dose-dependent effect and tde | Activity (Cytochrome P450 2E1 [17]): 42% | Ratio (Cytochrome P450 2E1 [18]): 12 | activity at 25 µM (CYP2E1 [19]): 85% | Activity (Cytochrome P450 2E1 [20]): 100%

N[C@@H](CCC(=O)N[C@@H](CSC(=O)NCCc1ccccc1)C(=O)NCC(=O)O)C(=O)O
Drug metabolism (Liver microsome): metabolite_detected | Drug metabolism (Cytochrome P450 2E1 [3]): metabolite_detected

NCCc1ccccc1 [PHENETHYLAMINE]
Retention_time (Cytochrome P450 2E1 [2]): 12.7 min

From ChEMBL document CHEMBL3526007, “The inactivation of human CYP2E1 by phenethyl isothiocyanate, a naturally occurring chemopreventive agent, and its oxidative bioactivation” (Drug Metab Dispos, 2013)
